# Rows were chosen to be rich in hits. Some 1.5% of all compounds tested hit in one or more screens of this group.
# DAGLB inh = blocks human DAGLB lipase activity | Q8NCG7 | HEK293T DAGLB membrane lysate, EnzChek fluorogenic substrate | inhibition, % at 5.17 µM | actives 0.059% (n = 340,000) | AID 504411; in the data active = inhibition above about 34%
# Fh CTSL1 inh = counter-screen for PFM18AAP inhibitors: inhibitors of F. hepatica cathepsin L1. inhibition, % at 5.96 µM. recombinant F. hepatica cathepsin L1, Z-Leu-Arg-MCA fluorescence. actives 0.49% (n = 300,000). AID 1906;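 active = inhibition above the mean of all tested compounds plus 3 SD, set per screening campaign, cut at about 17% in these data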
# CendR NRP1 mod = NRP-1/CendR interaction modulation. O14786. FAM-RPARPAR peptide binding to NRP-1, fluorescence polarization. inhibition, % at 25 µM. actives 0.85% (n = 360,000). AID 602438;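 active = inhibition or corrected inhibition above about 18%, plus a signal ratio from 0.5 to 1.5, limit read from the data, passing the limit was not always enough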
# MT1-MMP act inh = MT1-MMP (human) activation inhibition; P50281; HT1080 RFP-PRO-GFP cells, GFP/RFP ratio fluorescence, overnight; percent of plate control window, DMSO zero; GFP/RFP ratio change, % at 20 µM; actives 0.061% (n = 360,000);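 active = GFP/RFP ratio change of at least 30% with cell ATP level not reduced by more than half and red fluorescence within 50% of control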
#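 Test system: HT1080 RFP-PRO-GFP cells; Benchmarks: DMSO and RFP-L50D-GFP cell wells; Timing: cells overnight before dosing, compound overnight, 37 °C, 5% CO2; Compound: one 20 µM compound dose with 1% DMSO; Read-out: GFP/RFP fluorescence ratio.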
# UCH37 inh = human UCH37 deubiquitinating enzyme inhibition | purified proteasome/UCH37, Ub-AMC cleavage fluorescence | inhibition, % (concentration not given with the values) | Q9Y5K5 | actives 0.33% (n = 330,000);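 active = mean inhibition over replicate wells above about 20%, limit read from the data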
#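 Material: human UCH37 enzyme supplied as purified proteasome complex / Amount: 0.15 nM proteasome as dispensed / Buffer or medium: pH 7.4 Tris-HCl (50 mM) with ovalbumin, ATP-MgCl2, DTT / Times: preincubation 30 min, reaction 25 min, room temperature / Technique: AMC fluorescence from Ub-AMC cleavage, excitation 355 nm, emission 460 nm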
# A number is an active result; - = inactive; . = no result shown.
SMILES,DAGLB inh,Fh CTSL1 inh,CendR NRP1 mod,MT1-MMP act inh,UCH37 inh
N#Cc1c(N)sc(=S)c2c1CCN(Cc1ccccc1)C2,.,109,.,.,.
Nc1c(N2CCOCC2)cc(Cl)c2nonc12,-,-,-,-,-
Cn1c(CNC(=O)c2ccccc2F)nnc1SCC(=O)c1ccccc1,-,-,27,-,-
Cc1csc(=NN=Cc2cccc([N+](=O)[O-])c2)n1Cc1ccco1,.,.,.,.,-
N=c1c2c(-c3ccccc3)c(-c3ccccc3)n(Cc3ccccc3)c2ncn1CCCn1ccnc1,-,-,-,-,24
CN(C)/C=N/NC(=O)c1ccccc1,-,-,-,-,.
CCOC(=O)C1(Cc2cccc(OC)c2)CCN(Cc2cccn2-c2nccs2)CC1,-,-,-,-,-
O=C(CC1SC(=O)NC1=O)Oc1ccc(C=NNC(=O)c2ccccc2O)cc1 (stereo not drawn),.,.,.,.,-
Cc1ccc(C(=O)Nc2cccc(N(C)S(C)(=O)=O)c2)cc1S(=O)(=O)Nc1ccccc1,-,19.5,-,-,-
O=S(=O)(c1cccs1)N1CCCCC1,-,.,35,-,.
O=C(COC(=O)C1CC(=O)N(Cc2ccccc2)C1)Nc1ccc(Cl)cc1F (stereo not drawn),-,-,-,-,-
COc1ccccc1NN=C1COC(C)(C)CC1=O,.,.,.,.,-
CC1(C(=O)NCc2ccccc2)CSCC(=O)N1CCc1c[nH]c2ccccc12 (stereo not drawn),.,.,-,-,.
O=C(CCCC(=O)OCC(=O)c1cccs1)Nc1ccc(F)cc1,-,-,-,-,-
CC(NC(=O)C(=O)N1CCOCC1)C(c1cccs1)N1CCN(c2ccc(F)cc2)CC1 (stereo not drawn),-,26,-,-,-
CCN(CC)C(=O)c1[nH]cnc1C(=O)N[C@@H](C)C(=O)OC(C)(C)C,-,-,-,-,32
O=C(Nc1ccc(N2CCN(C(=O)c3ccccc3)CC2)c(Cl)c1)c1ccco1,-,-,-,-,-
CC(OC(=O)CNC(=O)c1ccc(Cl)c([N+](=O)[O-])c1)C(=O)NC1CCCCC1C (stereo not drawn),-,.,-,-,-
CC1CCCCC1NC(=O)/C=C/c1nc2ccccc2s1 (stereo not drawn),-,23,-,-,-
COc1ccc(S(=O)(=O)N2CCOCC2)cc1NC(=O)COC(=O)C1COc2ccccc2O1 (stereo not drawn),-,-,28,-,-
C=CCc1ccc(OCCOc2ccc(C=Nn3cnnc3)cc2OCC)c(OC)c1,.,.,.,.,-
COc1cc(NC(=O)C2CCCN2S(=O)(=O)c2ccc3c(c2)CC(C)N3C(C)=O)cc(OC)c1 (stereo not drawn),-,-,-,-,-
CC(=O)N1CCC(C(=O)N2CCN(S(=O)(=O)c3cccs3)CC2)CC1,-,-,37,-,-
Cn1nnnc1SCC(=O)c1ccco1,-,-,19,-,-
C=CCNC(=O)c1cnn(-c2ccccc2)c1-c1ccccc1,-,-,26,-,-
SMILES,DAGLB inh,Fh CTSL1 inh,CendR NRP1 mod,MT1-MMP act inh,UCH37 inh
O=C1c2ccccc2COc2ccc(O)cc21,-,21,-,-,-
CN(C)c1ccc(C(CNC(=O)c2ccccc2)c2c[nH]c3ccccc23)cc1 (stereo not drawn),-,-,-,-,-
CCOC(Cn1ccc(=O)[nH]c1=O)OCC,-,-,26,-,-
Cc1cccc(COc2ccc(C=NNC(=O)c3nnn(-c4nonc4N)c3COc3ccc(F)cc3)cc2)c1,.,.,.,.,-
Cc1ccccc1NS(=O)(=O)c1cc(C(=O)NCc2ccncc2)ccc1Cl,-,-,-,-,-
COC(=O)c1cccc(C=NNC(N)=S)c1O,.,.,.,.,-
Cn1cnnc1SCc1ccc(-c2ccc(Br)cc2)o1,-,60,-,-,-
COc1cc(NCCCC(C)N)c2ncccc2c1 (stereo not drawn),-,.,44,-,-
Nc1scc2c(C(=O)N/N=C/c3ccc(Cl)cc3)nn(-c3ccccc3)c(=O)c12,-,34,-,-,.
Cc1cc2c(N)cccc2nn1,-,-,41,-,.
CC1CCCC(N2C(=O)NC(NC(=O)c3ccco3)(C(F)(F)F)C2=O)C1C (stereo not drawn),-,-,28,-,-
Cc1ccc(OCC(=O)N/N=C/c2ccccc2)c([N+](=O)[O-])c1,-,.,19,-,.
Cc1ccsc1/C=N/NC(=O)C(=O)NCC(C)C,-,-,32,-,.
COc1cc(C=NNC(=O)c2cccnc2)ccc1OS(=O)(=O)c1ccc(F)cc1,.,.,.,.,-

# From PubChem BioAssay
